Shown are actives, neighbours in structure and some others; about 2.3% of the full set was active somewhere.
NR2E3 ag-1 = activates human photoreceptor nuclear receptor NR2E3 | GST-NR2E3/biotin-RetCOR TR-FRET, 1536-well | inhibition of corepressor binding, % at 4.78 µM | Q9Y5X4 | AID 2300 | 0.12% of 320,000 active;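 active = percent inhibition above the cutoff of mean plus 3 SD of all tested compounds, set per screening campaign, cut at about 20% in these data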;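 note: 0% = DMSO wells and 100% = biotin wells as full block of FRET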
Target sequence (Q9Y5X4 whole entry, looked up): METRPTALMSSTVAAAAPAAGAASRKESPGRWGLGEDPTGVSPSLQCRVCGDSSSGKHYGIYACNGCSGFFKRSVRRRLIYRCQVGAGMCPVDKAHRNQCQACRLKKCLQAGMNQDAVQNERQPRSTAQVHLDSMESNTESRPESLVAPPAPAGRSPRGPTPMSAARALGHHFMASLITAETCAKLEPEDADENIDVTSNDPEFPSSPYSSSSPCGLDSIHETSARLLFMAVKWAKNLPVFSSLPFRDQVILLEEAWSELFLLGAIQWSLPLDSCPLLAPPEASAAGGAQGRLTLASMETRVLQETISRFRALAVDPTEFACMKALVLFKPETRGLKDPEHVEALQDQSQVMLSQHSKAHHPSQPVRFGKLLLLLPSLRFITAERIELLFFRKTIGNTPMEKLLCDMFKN
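System: GST-tagged NR2E3 plus biotinylated RetCOR corepressor; Buffer or medium: pH 7.5 Tris-based buffer; Probe or stimulus: RetCOR corepressor, biotinylated, 7 nM; Doses: compound at 4.8 µM, single dose; Schedule: 5 h incubation at 4 °C; Technique: time-resolved FRET; Evaluation: percent inhibition of TR-FRET ratio; Replication: one well per compound, singlicate testing.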
CHT inh = inhibits the human high affinity choline transporter; AID 488975; Q9GZV3; CHT-expressing cells, membrane potential dye, choline response; hits give low values; 0.86% of 310,000 active; B-score at 10 µM;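 active = B-score over 3 SD under the library average, and starting fluorescence ratio not unusually high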;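 note: choline stimulus applied at its EC90 after an EC20 pre-addition; B-score computed on integrated fluorescence ratio after choline addition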
CHT allo act = allosterically activates the human high affinity choline transporter; Q9GZV3; CHT-expressing cells, membrane potential dye, choline EC20; hits give high values; LV-AA mutant CHT in HEK293 cells; B-score at 10 µM; 0.49% of 310,000 active;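 active = initial fluorescence not abnormally high and integrated response B-score, plate-corrected, over 3 SD above library mean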
NR2F2 inh = NR2F2 (human) inhibition, primary screen; AID 686940; HEK293T NGFI-A luciferase reporter, luminescence; inhibition, % at 8.6 µM; 0.7% of 370,000 active; P24468;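 active = inhibition above a per-plate cutoff, mean inhibition of test wells between control levels plus 3 SD, cut at about 38% in these data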;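 note: cells cotransfected with COUP-TFII expression vector driving the NGFI-A reporter; 0% = median of COUP-TF2 test wells and 100% = reporter-only cells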
NR2E3 ag-2 = activates human NR2E3 receptor; Q9Y5X4; CHO-S Gal4-NCOR/VP16-NR2E3 two-hybrid, luciferase; inhibition of corepressor binding, % at 3.98 µM; 0.35% of 360,000 active;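 active = inhibition above the mean of all tested compounds plus 3 SD, cut at about 70% in these data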;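 note: 0% = DMSO with NR2E3 transfected cells and 100% = cells lacking NR2E3 construct; higher means lower luciferase signal from less NR2E3 corepressor binding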
GalR3 antagonist = blocks the human galanin receptor 3; HEK293 GalR3-CNG cAMP membrane potential fluorescence; galR3 body fused to GalR1 C-terminus; 0.44% of 360,000 active; inhibition, % at 3 µM; AID 651719;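 active = inhibition above the screen-wide average plus 3 SD, cut at about 13% in these data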;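 note: forskolin and galanin both at EC90 stimulate the cells; cAMP rise reported by CNG channel membrane potential dye signal; 0% = forskolin plus galanin with DMSO and 100% = forskolin alone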
CHT act confirm = human CHT activation, confirmatory screen; shares compounds with CHT allo act; CHT-expressing cells, membrane potential dye fluorescence (FDSS); % of choline EC20–EC90 response window; HEK293 expressing CHT LV-AA mutant; choline added at its EC20; activation, % at 10 µM; 91% of 2,500 active;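 active = primary screen active, with duplicate mean activation above negative control mean plus 3 SD, cut at about 11% in these data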
HEK293 MP dye = CHT activator counter-screen hit in parental HEK293 cells; shares compounds with CHT allo act; ratio readout change at 10 µM, hits read low; 62% of 2,500 active; membrane potential dye fluorescence (FDSS); measured after EC20 choline addition;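 active = duplicate-averaged ratio beyond 3 SD from buffer wells, up or down, though filed actives are nearly all decreases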
* hit, by the source's call; i = inactive; / = no result given.

SMILES	NR2E3 ag-1	CHT inh	CHT allo act	NR2F2 inh	NR2E3 ag-2	GalR3 antagonist	CHT act confirm	HEK293 MP dye
CC(C)c1nc(SCC(=O)Nc2nc3c(s2)CCCC3)c2ccccc2n1	3	i	9*	-15	29	-5	28*	i
COC(=O)CN1C(C)=Nc2ccc(C)cc2C1c1ccccc1 (stereo not given)	-1	i	i	5	-12	-5	/	/
Cc1cc(C)cc(OC(C)CCN2CCC(C(O)(c3ccccc3)c3ccccc3)CC2)c1 (stereo not given)	/	/	/	-4	/	/	/	/
Oc1cc(Nc2ccccc2)cc2cccnc12	/	/	/	1	-9	-8	/	/
Cc1noc(C)c1COC(=O)c1ccccc1NC(=O)Cc1ccccc1	-4	i	i	-3	-20	-5	/	/
COc1ccc(-c2noc(C3CCCN(C(=O)c4ccccc4)C3)n2)cc1 (stereo not given)	0	i	i	5	-7	-5	/	/
CN1C(=O)C(O)(C2COC(C)(C)CC2=O)c2cc(Br)ccc21 (stereo not given)	8	i	6.8*	0	-3	-2	8	i
OCCN(CCCn1c(-c2ccncc2)nc2ccccc21)c1nc(CN2CCCCC2)cs1	3	i	i	-2	15	-3	60*	-44*
Cc1cc(NCCCO)n2nc(-c3cccs3)cc2n1	6	i	8.1*	-6	4	1	62*	-56*
CCC1=Nc2ccc(Br)cc2C(c2ccccc2)N1CC(=O)OC (stereo not given)	6	i	11*	-5	-23	-6	14*	i
N=c1c(C(=O)NC2CCCC2)cc2c(=O)n3ccccc3nc2n1C1CCCCC1	-1	i	i	3	-17	-6	48*	-35*
COC(=O)[C@]12C[C@H](CC(=O)NCc3ccccc3)C(=O)N(Cc3ccco3)C1=C[C@H](COCc1ccccc1)O[C@@H]2C	/	/	/	5	/	/	/	/
C=CCN1C(=O)[C@@H](CC(=O)N2CCCCC2)[C@]2(C(=O)OCC)CCCCC/C=C/12	/	/	/	-17	/	/	/	/
Cc1c2c(n3c(nc4ccccc43)c1C#N)N(CCN1CCOCC1)CC2	-5	i	7.9*	19	5	-6	54*	-46*
O=C(Nc1ccncc1)Nc1ccccn1	4	i	i	18	23	-4	50*	-45*
COC(=O)[C@]12C[C@H](CC(=O)NCc3ccc(OC)c(OC)c3)C(=O)N(Cc3ccco3)C1=C[C@H](C(C)C)O[C@@H]2C1CC1	/	/	/	-4	/	/	/	/
CCCCNC(=O)N1CCN(c2ccnc3cc(Cl)ccc23)CC1	-1	i	i	/	32	/	58*	-61*
C[n+]1cn(/N=C/c2ccccc2)c2ccccc21	-2	i	6.6*	7	10	-3	56*	-55*
CN=C1c2c(-c3ccccc3)c3cc(OC)ccc3n2CCN1C	3	i	8*	-13	1	-5	43*	-53*
CN(C)S(=O)(=O)c1cccc(C(=O)N/N=C\c2ccc(-c3ccccn3)cc2)c1	/	/	/	-4	/	/	/	/
COCCN1Cc2cccc(C(=O)Nc3cccnc3)c2C1=O	-2	i	6.5*	-14	9	0	40*	-41*
Cc1ccc(C)c(N2CCN(c3ncnc4c3cnn4-c3ccccc3)CC2)c1	/	/	/	-3	-31	9	/	/
CC(=O)Nc1ccc(NC(=O)CSc2nnc(-c3n[nH]c4c3CCC4)n2N)cc1	/	/	/	-4	/	/	/	/
Cc1ccc(NC(=O)CSc2nc(N)c3c4c(sc3n2)CSC(C)(C)C4)cc1	-2	i	i	3	-12	12	/	/
COC(=O)C1=C(C(=O)OC)SC(=C2C(=S)C(C)(C)N(C(=O)C(C)C)c3ccccc32)S1	1	i	i	-16	-35	1	/	/
SMILES	NR2E3 ag-1	CHT inh	CHT allo act	NR2F2 inh	NR2E3 ag-2	GalR3 antagonist	CHT act confirm	HEK293 MP dye
CC12CCC(C)(c3nc4ccccc4nc31)C2(C)C	4	i	i	4	19	-4	/	/
Oc1ccc(-c2cn3ccccc3n2)cc1O	-6	i	i	-56	-137	-8	37*	-42*
Cc1ccc(S(=O)(=O)/C(C#N)=C/c2c(N3CCN(C)CC3)nc3c(C)cccn3c2=O)cc1	3	i	7.4*	3	-8	-2	50*	-46*
CSc1nc(SCC(=O)NCC2CCCO2)c2c3c(sc2n1)CN(C)CC3 (stereo not given)	3	i	6.5*	5	/	-1	36*	-50*
COc1ccc(C(=O)N[C@@H]2CC[C@@]34CCCN3C(=O)CCC[C@H]4[C@H]2C)cc1	/	/	/	7	/	/	/	/
COCCn1cnnc1SCC(=O)Nc1cccc(S(=O)(=O)N(C)c2ccccc2)c1	3	i	i	2	-31	-5	/	/
CCOC(=O)c1c[nH]c2nc(C)ccc2c1=O	2	i	10*	10	-10	-6	63*	-63*
COC(=O)c1cc2c(=O)n3ccccc3nc2n(Cc2cccnc2)c1=N	4	i	6.8*	/	/	/	40*	-55*
COc1ccc(N2CCN(c3oc(COc4ccccc4)nc3C#N)CC2)cc1	3	i	i	-16	-50	-7	35*	i
COCCCNC(=O)C[C@H]1C[C@@]2(C(=O)OC)C(=C[C@H](C(C)C)O[C@@H]2C2CC2)N(Cc2ccc(Cl)cc2Cl)C1=O	/	/	/	-4	/	/	/	/
COc1cc(/C=N/Nc2nncc3ccccc23)cc(OC)c1OC	-4	i	7.6*	-49	-118	-8	40*	-48*
O=S(=O)(NCCOc1ccccc1Cl)c1ccc2oc3ccccc3c2c1	-4	i	i	6	41	-3	/	/
C[C@H]1[C@@H](C(=O)N2CCCC2)CC(=O)/C(=N/OCc2ccccc2)C[C@@H]1c1ccccc1	/	/	/	-2	/	/	/	/
Nc1ccc(C(=O)OCc2ccncc2)cc1[N+](=O)[O-]	-2	i	i	-2	-6	-5	35*	-31*

Assay outcomes from PubChem BioAssay.
